Screening data deposited in PubChem BioAssay by The Scripps Research Institute Molecular Screening Center.
Tn6 DDE FP: DD(E)-Tn6 binding inhibition, primary FP screen; P02675; Fibrin DD(E) TRITC-Tn6 fluorescence polarization displacement; inhibition, % at 8.3 µM; 370,000 compounds, 0.21% hits;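 active means inhibition above a per-campaign cutoff: mean of compounds within control limits plus 3 SD, cut at about 15% in these data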
PLCb3 inh: PLC-beta3 (human) inhibition, primary screen. Q01970. inhibition, % at 12.2 µM. Purified PLC-beta3, fluorogenic substrate, fluorescence. 370,000 compounds, 0.18% hits; in the data active means inhibition above about 11%
Target sequence (Q01970 whole entry, looked up): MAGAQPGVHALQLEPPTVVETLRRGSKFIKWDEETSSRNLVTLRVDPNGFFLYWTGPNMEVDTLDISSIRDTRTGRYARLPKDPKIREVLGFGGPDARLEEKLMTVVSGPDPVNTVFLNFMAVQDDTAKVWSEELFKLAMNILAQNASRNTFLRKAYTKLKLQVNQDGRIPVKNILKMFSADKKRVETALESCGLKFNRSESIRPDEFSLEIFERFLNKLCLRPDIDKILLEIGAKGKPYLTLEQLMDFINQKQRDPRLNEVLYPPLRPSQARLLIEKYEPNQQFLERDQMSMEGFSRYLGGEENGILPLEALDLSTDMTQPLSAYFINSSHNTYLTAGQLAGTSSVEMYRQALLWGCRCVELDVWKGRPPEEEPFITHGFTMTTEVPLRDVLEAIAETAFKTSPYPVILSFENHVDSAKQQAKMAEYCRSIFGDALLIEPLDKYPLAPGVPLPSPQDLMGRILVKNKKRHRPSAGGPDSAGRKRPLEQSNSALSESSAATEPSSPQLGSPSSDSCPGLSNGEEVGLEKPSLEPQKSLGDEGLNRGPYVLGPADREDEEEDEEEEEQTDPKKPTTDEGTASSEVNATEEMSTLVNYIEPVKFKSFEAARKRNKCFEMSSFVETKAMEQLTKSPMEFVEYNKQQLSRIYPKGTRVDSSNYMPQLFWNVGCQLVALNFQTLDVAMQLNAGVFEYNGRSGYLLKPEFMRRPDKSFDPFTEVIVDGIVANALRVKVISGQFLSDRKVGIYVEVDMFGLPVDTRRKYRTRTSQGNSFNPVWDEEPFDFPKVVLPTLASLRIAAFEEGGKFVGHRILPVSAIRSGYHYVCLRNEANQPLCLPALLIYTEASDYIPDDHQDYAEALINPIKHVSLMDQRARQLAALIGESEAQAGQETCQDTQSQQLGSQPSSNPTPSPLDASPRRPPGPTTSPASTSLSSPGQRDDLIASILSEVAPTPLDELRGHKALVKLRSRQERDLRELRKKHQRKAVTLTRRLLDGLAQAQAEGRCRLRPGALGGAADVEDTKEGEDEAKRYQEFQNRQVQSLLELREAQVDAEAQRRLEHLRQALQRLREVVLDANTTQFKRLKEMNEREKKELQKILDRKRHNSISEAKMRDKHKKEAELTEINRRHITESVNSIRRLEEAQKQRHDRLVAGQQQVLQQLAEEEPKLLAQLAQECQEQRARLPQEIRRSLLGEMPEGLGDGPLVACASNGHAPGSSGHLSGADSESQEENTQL
DNA FID counter: displaces DNA intercalator in HCV helicase counter-screen. DNA fluorescent intercalator displacement, fluorescence. inhibition, % at 7.9 µM. 290,000 compounds, 0.17% hits; in the data active means inhibition above about 37%;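 further: higher means more ethidium bromide displaced from hairpin DNA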
PLCg1 inh: PLC-gamma1 (human) inhibition, primary screen. P19174. purified PLC-gamma1, fluorogenic substrate, fluorescence. inhibition, % at 12.2 µM. 370,000 compounds, 0.84% hits. AID 720700; in the data active means inhibition above about 9.5%
DDE Tn7 FP inh: DD(E)-Tn7 binding inhibition, primary FP screen | P02675 | FP displacement of FITC-Tn7 peptide from fibrin DD(E); 0% = median of compound wells per plate | inhibition, % at 8.3 µM | 370,000 compounds, 0.13% hits | AID 720508;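 active means inhibition above the mean of compounds falling within the control limits plus 3 SD of them, cut at about 14% in these data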
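System: human fibrin DD(E); quantity: Fibrin-DD(E) at 2 µM final; also added: fluorescent Tn7 probe at 0.1 µM; compound dosing: single nominal test concentration of 8.3 µM per compound; schedule: 10 min preincubation, 3 h with tracer, room temperature; detection: fluorescence polarization of the labelled Tn7 tracer; repeats: one replicate per compound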
DDE Tn6 FP ctr: DD(E)-Tn6 binding inhibition, counter-screen; shares compounds with Tn6 DDE FP; Fibrin DD(E), TRITC-Tn6 fluorescence polarization displacement; 0% = median of compound wells, not DMSO; inhibition, % at 8.3 µM; 680 compounds, 2% hits;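 active means inhibition above the mean of test compounds lying between the control limits plus 3 SD of those, cut at about 14% in these data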
DDE Tn6 confirm: DD(E)-Tn6 binding inhibition, FP confirmation; shares compounds with Tn6 DDE FP; FP displacement of TRITC-Tn6 peptide from DD(E); 0% = per-plate median of test wells; 680 compounds, 10% hits; inhibition, % at 8.3 µM;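 active means inhibition above the mean of compounds lying within the control limits plus 3 SD, cut at about 16% in these data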
Hits are given with their value; 0 = inactive; - = no result shown. In the library only some 1.4% were active in any assay of this set; here they are far more common.

SMILES | Tn6 DDE FP | PLCb3 inh | DNA FID counter | PLCg1 inh | DDE Tn7 FP inh | DDE Tn6 FP ctr | DDE Tn6 confirm
Cc1ccc(C(=O)NC(=S)NCC2CCCO2)cc1 (configuration not stated) | 0 | 0 | 0 | 0 | 0 | - | -
Cc1ccc2c(c1)N/C(=C(\C=C(/Cl)[N+](=O)[O-])[N+](=O)[O-])N2 | - | - | 0 | - | - | - | -
c1cc(-c2ccoc2)n2ccnc2c1 | 23.1 | 0 | - | 0 | 0 | 0 | 0
CCOC(=O)c1ccccc1NC(=O)COC(=O)c1ccc(C)c(S(=O)(=O)N2CCOCC2)c1 | 0 | 0 | 0 | 0 | 0 | - | -
CC(=O)Nc1ccc(S(=O)(=O)N2CCC(c3nc4ccccc4[nH]3)CC2)cc1 | 0 | 0 | 0 | 0 | 0 | - | -
COC(OC)C(C)NC(=O)NC(=O)c1ccccc1Cl (configuration not stated) | 0 | 0 | 0 | 0 | 0 | - | -
CCc1nnc(NC(=O)c2ccc(S(=O)(=O)N3CCCCC3C)cc2)s1 (configuration not stated) | 0 | 0 | 0 | 0 | 0 | - | -
Brc1ccc(OCCOCCN2CCOCC2)cc1 | 0 | 0 | 0 | 0 | 0 | - | -
CN(C)C1CN(Cc2cn(Cc3cccc(Cl)c3)nn2)S(=O)(=O)C1 (configuration not stated) | 0 | 0 | - | 0 | 0 | - | -
CC(COc1ccccc1C#N)CN1CCC(C(O)(c2ccccc2)c2ccccc2)CC1 (configuration not stated) | 16 | 0 | - | 0 | 0 | 0 | 0
CCCCCCCCCCCCCCCC[n+]1ccccc1 | 0 | 0 | - | 0 | 0 | - | -
Cc1nn(-c2ccccc2)c(C)c1/C=N/O | 0 | 0 | 0 | 0 | 0 | - | -
O=C(Oc1ccc(N(Cc2cccs2)C2=NS(=O)(=O)c3ccccc32)cc1)c1ccc(Cl)cc1 | 17 | 0 | 0 | 0 | 0 | 0 | 0
CCCC(=Nc1ccc(N)cc1)C1=C(O)C(C(=O)OC)C(C)(C)CC1=O (configuration not stated) | 126.1 | 0 | 0 | 0 | 0 | 0 | 17.0
CCN(Cc1cc(=O)n2cc(Cl)c(C)c(Cl)c2n1)Cc1nc2ccccc2c(=O)[nH]1 | 0 | 0 | 0 | 0 | 0 | - | -
Nc1c(SCCC(=O)O)ccc2c1C(=O)c1ccccc1C2=O | 50 | 0 | 0 | 0 | 0 | 0 | 27
COc1ccc(OC)c2c(N3CC(C)OC(C)C3)cc(C(F)(F)F)nc12 (configuration not stated) | 0 | 0 | 0 | 0 | 0 | - | -
CN(C)c1ccc2nc3c(=O)[nH]c(=O)nc-3n(CC(O)C(O)C(O)CO)c2c1 (configuration not stated) | 73 | 0 | 0 | 0 | 0 | 0 | 0
CCOC(=O)c1sc2ncnc(N3CCN(CC)CC3)c2c1C | 0 | 0 | 0 | 0 | 0 | - | -
COC(=O)N/N=C\c1cc2c(cc1Br)OCO2 | 17 | 0 | 0 | 0 | 0 | 0 | 0
c1ccc(Nc2ccccc2Nc2ccccn2)nc1 | 16 | 0 | 0 | 0 | 0 | 0 | 0
CSc1cccc(NC(=O)NCc2cccc(CNC(=O)Nc3cccc(SC)c3)c2)c1 | 27 | 0 | 0 | 0 | 0 | 0 | 0
C#CCOCCOCCOCCNc1nc(N2CCN(C(=O)[C@H](CCCCN)n3cc([C@@H](N)CC(C)C)nn3)CC2)nc(N2CCN(C(=O)[C@H](Cc3cc4ccccc4[nH]3)n3cc([C@@H](N)CC(C)C)nn3)CC2)n1 | 0 | 0 | - | 0 | 0 | - | -
O=C(CSc1ccc(-c2nc3ccccc3[nH]2)cn1)Nc1ccc(S(=O)(=O)N2CCCC2)cc1 | 59 | 0 | 0 | 0 | 0 | 0 | 0
Cc1cc(C(=O)COc2cccc3cccnc23)c(C)n1C | 30 | 0 | 0 | 0 | 0 | 0 | 0
SMILES | Tn6 DDE FP | PLCb3 inh | DNA FID counter | PLCg1 inh | DDE Tn7 FP inh | DDE Tn6 FP ctr | DDE Tn6 confirm
O=C(O)CCNc1ccc(NCCC(=O)O)c2c1C(=O)c1ccccc1C2=O | 0 | 0 | 0 | 0 | 0 | - | -
Cc1cccc(OCCNC(=O)c2ccc(Cl)c(S(=O)(=O)NCc3cccnc3)c2)c1 | 0 | 0 | - | 0 | 0 | - | -
NC(=O)C1CCN(C(=O)CCn2c(=O)oc3ccccc32)CC1 | 0 | 0 | - | 0 | 0 | - | -
CCOC(=O)C(CNc1ccc(O)cc1)NC(=O)c1ccccc1 (configuration not stated) | 66 | 0 | - | 0 | 0 | 0 | 0
CCOc1ccc(CCNC(=O)c2cc3sc(Cl)cc3n2C)cc1OCC | 33.8 | 0 | 0 | 0 | 0 | 0 | 0
COc1cccc(OCC(=O)Nc2ccccc2NC(C)=O)c1 | 17.2 | 0 | 0 | 0 | 0 | 0 | 0
CN(C)c1ccc(CNC(=O)C2(C)Cc3c(-c4ccccc4)ccnc3O2)cc1 (configuration not stated) | 0 | 0 | - | 0 | 0 | - | -
CC(C)(C)C(=O)Nc1ccc(S(=O)(=O)N2CCC(c3nc4ccccc4[nH]3)CC2)cc1 | 18 | 0 | - | 0 | 0 | 0 | 0
COc1ccc(Nc2c(-c3ccc(F)cc3)nc3nc(C)cc(C)n23)cc1 | 17 | 0 | - | 0 | 0 | 0 | 0
CN(C(=O)COc1ccc2c(-c3ccccc3)cc(=O)oc2c1)C1CCS(=O)(=O)C1 (configuration not stated) | 0 | 0 | 0 | 0 | 0 | - | -
Cc1cc2cc(CNS(=O)(=O)c3ccccc3)ccc2n1C | 59.8 | 0 | 0 | 0 | 0 | 0 | 0
O=C(Cc1ccccc1)Nc1ccccc1C(=O)Nc1ccc(C(=O)O)cc1 | 0 | 0 | 0 | 0 | 0 | - | -
CC(=O)c1cccc(OCc2cc(C(=O)N3C[C@@H](C)O[C@@H](C)C3)no2)c1 | 20 | 0 | 0 | 0 | 0 | 0 | 0
Cc1c(Cl)cn2c(=O)cc(CN3CCN(c4ccccc4)CC3)nc2c1Cl | 15 | 0 | 0 | 0 | 0 | 0 | 0
Cc1cc2ccccc2n1CCNC(=O)Cc1cccc2ccccc12 | 46 | 0 | 0 | 0 | 0 | 0 | 0
COc1ccc(S(=O)(=O)NCc2ccc3c(c2)cc(C)n3C)cc1 | 50.8 | 0 | 0 | 0 | 0 | 0 | 0
CC(C)Cn1c2c(c(O)c(C(=O)Nc3ccc(F)cc3)c1=O)CCCC2 | 16 | 0 | 0 | 0 | 0 | 0 | 0
O=C(COc1ccccc1)Nc1c(C(=O)N2CCC(N3CCCCC3)CC2)oc2ccccc12 | 0 | 0 | 0 | 0 | 0 | - | -
COc1ccc(C(OCC(O)CNC(C)c2ccccc2)c2ccc(OC)cc2)cc1 (configuration not stated) | 0 | 0 | 0 | 0 | 0 | - | -
c1ccc2c(c1)ncn2CCC1CCCCC1 | 18 | 0 | 0 | 0 | 0 | 0 | 0
COc1ccccc1-n1c(SCC(=O)NC2CCS(=O)(=O)C2)nc2ccccc2c1=O (configuration not stated) | 15 | 0 | - | 0 | 0 | 0 | 0
C[C@@]12C(C[C@H](O)[C@@]34C[C@@H](CCC13)[C@@H](CO)C4=O)[C@](C)(C(=O)O)CC[C@@H]2O (some centres not stated) | 21 | 0 | - | 0 | 0 | 0 | 0
CC(C)(C)n1nc2c(c1NC(=O)COc1ccc(F)cc1)CS(=O)(=O)C2 | 16 | 0 | 0 | 0 | 0 | 0 | 0
